Activity calls are given as the source filed them. No cut-off for these calls is given here.
Columns and labels:
[1] = species: Felis catus; assay: Positive inotropic activity in cat heart papillary muscle assessed as increase in contractile force at 1.7 ug/mL measured up to 45 mins; assay type: functional, tissue-based; settings: Muscle tissue
Procedure, shortened: (§1)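 Electrically paced (1/s) right-ventricular cat papillary muscles in Krebs–Henseleit solution at 37 °C. Compound added after force declined to 25–30% of original following about 90 min equilibration. Contractile force followed over time to peak and to end of action. Values are the average of four experiments.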

[2] = Positive inotropic activity in cat heart papillary muscle assessed as concentration required to increase contractile force by 500 mg measured for 5 to 30 mins; assay type: functional, Felis catus, Muscle tissue
Procedure, shortened: (§2)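 Right-ventricular cat papillary muscles in Krebs–Henseleit at 37 °C, field-stimulated at 1/s (4–10 ms, 6–10 V). Muscles equilibrated about 90 min, until force fell to 25–30% of original. Compound added and force recorded at 5, 10, 20 and 30 min, followed by ouabain 0.5 μg/mL. Positives were retested on three more preparations at ≥3 concentrations. Scored as mg increase in contractile force.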

[3] = tested on: Canis familiaris; assay: Toxicity in Beagle dog assessed as increase in heart rate at 1.25 to 5 mg/kg, iv measured within 2 mins; assay type: organism-based, Canis lupus familiaris; parameters: dose 1.25-5 mg/kg, route intravenous; settings: in vivo
[4] = Positive inotropic activity in cat heart papillary muscle assessed as increase in contractile force at 2.5 ug/mL measured for 5 to 30 mins; assay type: functional, Felis catus, Muscle tissue; procedure, shortened: as §2
[5] = tested on: Canis familiaris; assay: Toxicity in Beagle dog assessed as reduction in mean arterial pressure at 5 mg/kg, iv; assay type: organism-based, Canis lupus familiaris, Artery; parameters: dose 5 mg/kg, route intravenous; settings: in vivo
[6] = species: Felis catus; assay: Positive inotropic activity in heart papillary muscle isolated from reserpine-treated cat assessed as increase in contractile force at 10 ug/mL measured for 5 to 30 mins; assay type: functional, tissue-based; settings: Muscle tissue
Procedure, shortened: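 Cats pretreated with reserpine 0.5 mg/kg ip before papillary muscle isolation. Right-ventricular muscles kept in Krebs–Henseleit at 37 °C, stimulated at 1/s, and force recorded at 5–30 min after compound addition.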

[7] = Inhibition of calf heart Na+-K+ dependent ATPase preincubated for 30 mins measured after 10 to 20 mins; parameters: species or system Bos taurus; settings: read-out: I50
Procedure, shortened: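 Partially purified membrane ATPase from calf heart or guinea pig renal cortex. Inhibitor plus enzyme were preincubated 30 min at 10× final concentrations, then added to the otherwise complete assay system. Incubated at 37 °C under air, with aliquots taken at 10 and 20 min. Liberated phosphate measured by the Lowry–Lopez method. I50 came from log inhibitor vs percent inhibition lines, at least three points.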

[8] = Positive inotropic activity in cat heart papillary muscle assessed as increase in contractile force at 1.7 ug/mL measured for 10 mins (reference value: 855 mg); assay type: functional, Felis catus, Muscle tissue; procedure, shortened: as §1
[9] = tested on: Canis familiaris; assay: Positive inotropic activity in Beagle dog assessed as increase in left ventricular dp/dt maximum at 1.25 mg/kg, iv; assay type: functional, organism-based; parameters: dose 1.25 mg/kg; settings: Canis lupus familiaris, Heart left ventricle
[10] = tested on: Canis familiaris; assay: Toxicity in Beagle dog assessed as effect on mean arterial pressure at 1.25 mg/kg, iv; assay type: organism-based, Canis lupus familiaris, Artery; parameters: dose 1.25 mg/kg, route intravenous; settings: in vivo
[11] = tested on: Canis familiaris; assay: Positive inotropic activity in Beagle dog assessed as increase in left ventricular pressure at 1.25 mg/kg, iv; assay type: functional, organism-based; parameters: dose 1.25 mg/kg; settings: Canis lupus familiaris, Heart left ventricle
[12] = tested on: Canis familiaris; assay: Positive inotropic activity in Beagle dog assessed as increase in left ventricular contractile force at 5 mg/kg, iv; assay type: functional, organism-based; parameters: dose 5 mg/kg; settings: Canis lupus familiaris, Heart left ventricle
[13] = species: Felis catus; assay: Positive inotropic activity in cat heart papillary muscle assessed as increase in contractile force up to 10 ug/mL measured for 5 to 30 mins in presence of beta-adrenergic inhibitor sotalol; assay type: functional, tissue-based
Procedure, shortened: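 Cat right-ventricular papillary muscle in Krebs–Henseleit at 37 °C, electrically driven at 1/s. Force recorded 5–30 min after compound, in the presence of the β-blocker sotalol at 10 μg/mL. Scored as mg increase in contractile force.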

[14] = tested on: Canis familiaris; assay: Positive inotropic activity in Beagle dog assessed as increase in left ventricular contractile force at 1.25 mg/kg, iv measured within 5 mins (reference value: 76 g); assay type: functional, Canis lupus familiaris, Heart left ventricle
[15] = tested on: Canis familiaris; assay: Positive inotropic activity in Beagle dog assessed as increase in left ventricular contractile force at 1.25 mg/kg, iv measured after 1 hr; assay type: functional, organism-based; parameters: dose 1.25 mg/kg; settings: Canis lupus familiaris, Heart left ventricle
[16] = Positive inotropic activity in cat heart papillary muscle assessed as increase in contractile force at 0.156 ug/mL measured for 5 to 30 mins; assay type: functional, Felis catus, Muscle tissue
Procedure, shortened: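 Right-ventricular cat papillary muscles in Krebs–Henseleit solution at 37 °C, paced at 1/s (4–10 ms, 6–10 V square waves). Equilibrated about 90 min; compound added once force had fallen to 25–30% of original (1.5–2 h). Force recorded 5, 10, 20 and 30 min after addition, then ouabain 0.5 μg/mL added. Increase over 20% scored positive. Actives retested on three further preparations at ≥3 concentrations.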

[17] = Inhibition of calf heart Na+-K+ dependent ATPase after 10 to 20 mins; parameters: species or system Bos taurus; settings: read-out: I50
Procedure, shortened: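 Partially purified membrane ATPase from calf heart or guinea pig renal cortex. Reaction started by final addition of enzyme. Incubated at 37 °C under air, with aliquots taken at 10 and 20 min. Liberated phosphate measured by the Lowry–Lopez method. I50 came from log inhibitor vs percent inhibition lines, at least three points. This was done only where acute inhibition was >50% at 1 × 10⁻³ M.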

[18] = Dissociation constant, pKa of the compound; assay type: physicochemical
Procedure, shortened: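 pKa determined in water or in 30% EtOH–70% H2O, depending on compound.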

[19] = Positive inotropic activity in cat heart papillary muscle assessed as increase in contractile force at 10 ug/mL measured for 5 to 30 mins; assay type: functional, Felis catus, Muscle tissue; procedure, shortened: as §2

For `N=C(NCc1c[nH]c2ccccc12)C(Cl)(Cl)Cl`, the Activity [1] was “Active”, the Activity [2] was 1.27 µg/mL and the Activity [3] was “Toxic”. For the same compound, the Activity [4] was 201 mg, the Activity [5] was “Toxic” and the Activity [6] was “Active”. For the same compound, the IC50 [7] was 20 µM, the Activity [8] was 1375 mg and the Activity [9] was “Active”. The Activity [10] was “Non-toxic”, the Activity [11] was “Active” and the Activity [12] was “Active”. The Activity [13] was “Active”, the Activity [14] was 125 g and the Activity [15] was “Active”. For the same compound, the Activity [16] was 201 mg, the IC50 [17] was 45 µM and the pKa [18] was 6. For the same compound, the Activity [19] was >600 mg.

Source: ChEMBL document CHEMBL3244020, “Trichloroacetamidines, a new class of positive inotropic agents” (J Med Chem, 1978)
